Experimental findings from publication PMC9091619 (RSC Advances, 2018) are described below.

Series [1] concerns MCF-7 (breast cancer) cells. Briefly: In vitro cytotoxicity, MTT/MTS cell viability assay, MCF-7. It is filed as cell-based, human. The conditions noted are these: read-out: IC50 ± SD, MCF-7. The procedure, abridged:
(§1)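 Human cancer lines from ATCC, grown in RPMI-1640 or DMEM with 10% FBS at 37 °C, 5% CO2. Seeding at 1 × 10^5 cells per mL: adherent cells 12 h before dosing, suspension cells at dosing. 48 h exposure to graded concentrations, in triplicate; cisplatin and paclitaxel as positive controls. MTS added for 4 h at 37 °C, lysis in 20% SDS–50% DMF, OD 490 nm. IC50 by Reed and Muench's method.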
(Tetrazolium assays rely on reduction of a dye to a coloured formazan, in cell work by metabolically active cells.)

Series [2] has as its system A-549 (lung cancer) cells. Briefly: In vitro cytotoxicity, MTT/MTS cell viability assay, A-549. The conditions noted are these: read-out: IC50 ± SD, A-549. Format: cell-based, human. The procedure, abridged: as §1
The test system of series [3] is SW480 (colon cancer) cells. Briefly: In vitro cytotoxicity, MTT/MTS cell viability assay, SW480. Format: cell-based, human. The conditions noted are these: read-out: IC50 ± SD, SW480. The method, boiled down:
as §1

Series [4] has as its system five human cancer cell lines (HL-60, SMMC-7721, A-549, MCF-7 and SW480). Briefly: Cytotoxicity against the panel of five tested cancer cell lines. Format: cell-based. The conditions noted are these: for cytotoxicity against the tested cancer cell lines (in words): five tested cancer cell lines; for IC50: Homo sapiens, read-out: IC50 against all the tested cancer cell lines. The procedure, abridged: as §1

Another series has as its system HL-60 (leukemia) cells. Briefly: In vitro cytotoxicity, MTT/MTS cell viability assay, HL-60. Format: cell-based, human. The conditions noted are these: read-out: IC50 ± SD, HL-60. The procedure, abridged: as §1
Series [5] deals with SMMC-7721 (hepatoma cells). Briefly: In vitro cytotoxicity, MTT/MTS cell viability assay, SMMC-7721. It is filed as cell-based, human. The conditions noted are these: read-out: IC50 ± SD, SMMC-7721. The procedure, abridged:
as §1

For series [6], the system named is human normal pulmonary epithelial cells (BEAS-2B). Briefly: Growth inhibitory effect on normal cells, BEAS-2B. Format: cell-based. The conditions noted are these: for IC50: read-out: IC50 ± SD, BEAS-2B.

Read-outs that look alike come from different tables or passages of the source.

Broadly, the IC50 is the midpoint of a concentration-inhibition curve. Mangostanin [Compound 2m]: the half-inhibitory concentration (IC50) in series [1] (MCF-7 cells, 48 h exposure) was above 40 µM; in series [2] (A-549 cells, 48 h exposure), above 40 µM; in series [3] (SW480 cells, 48 h exposure), above 40 µM; with HL-60 (leukemia) cells (HL-60 cells, 48 h exposure), above 40 µM. Besides, the “cytotoxicity against the tested cancer cell lines (in words)” value (shortened to “cytotoxicity”) in series [4] is “slightly decreased activity or comparative activity”.
On to `O=c1c2ccc(O)cc2oc2cc(O)cc(O)c12` [Compound 2u, 1,3,6-Trihydroxy-9H-xanthen-9-one], for which the IC50 is above 40 µM in series [1] (Homo sapiens, MCF7, 48 h); above 40 µM in series [2] (Homo sapiens, A549, 48 h); above 40 µM in series [5] (Homo sapiens, SMMC-7721, 48 h); above 40 µM in series [3] (Homo sapiens, SW480, 48 h); above 40 µM in the series on HL-60 (leukemia) cells (Homo sapiens, HL-60, 48 h).
As for `COc1c(O)cc2oc3cc(O)c(CCC(C)C)c(O)c3c(=O)c2c1CC(O)C(C)(C)O` (stereo not drawn) [Compound 2e, 1,3,6-Trihydroxy-2-isopentyl-7-methoxy-8-(2,3-dihydroxy-3-methylbutyl)-9H-xanthen-9-one], the IC50 in series [1] (Homo sapiens, MCF7, 48 h) was above 40 µM; in series [2] (Homo sapiens, A549, 48 h), above 40 µM; in series [6] (Homo sapiens, BEAS-2B) it was above 40 µM; in series [5] (Homo sapiens, SMMC-7721, 48 h) it was above 40 µM; in series [3] (Homo sapiens, SW480, 48 h), above 40 µM; in the series on HL-60 (leukemia) cells (Homo sapiens, HL-60, 48 h), 18.7 ± 0.23 µM. In addition, the “toxicity to BEAS-2B cells (in words)” value in series [6] (BEAS-2B normal cells) was “non-cytotoxic”.
In the case of `COc1cccc2c1C(=O)c1c(O)c3c(c(O)c1C2=O)C[C@@](O)(C(=O)CO)C[C@@H]3O[C@H]1C[C@H](N)[C@H](O)[C@H](C)O1` [ADM, Adriamycin, reference compound], the half-maximal inhibitory concentration (IC50) is 0.9 ± 0.02 µM in series [1] (Homo sapiens, MCF7, 48 h); 0.3 ± 0.01 µM in series [2] (Homo sapiens, A549, 48 h); above 40 µM in series [6] (Homo sapiens, BEAS-2B); 0.9 ± 0.03 µM in series [5] (Homo sapiens, SMMC-7721, 48 h); 0.11 ± 0.01 µM in series [3] (Homo sapiens, SW480, 48 h); 0.14 µM with HL-60 (leukemia) cells (Homo sapiens, HL-60, 48 h).
Regarding `COc1cc2oc3cc(OC)c(OC)c(CCC(C)C)c3c(=O)c2c(OC)c1CC(OC)C(C)(C)OC` (stereo not drawn) [Compound 2j, 2-(2,3-Dimethoxy-3-methylbutyl)-8-isopentyl-1,3,6,7-tetramethoxy-9H-xanthen-9-one], the IC50 in series [1] (Homo sapiens, MCF7, 48 h) is above 40 µM; in series [2] (Homo sapiens, A549, 48 h) it was above 40 µM; in series [5] (Homo sapiens, SMMC-7721, 48 h), above 40 µM; in series [3] (Homo sapiens, SW480, 48 h), above 40 µM; in the series on HL-60 (leukemia) cells (Homo sapiens, HL-60, 48 h) it was above 40 µM. For the same molecule, the “cytotoxicity” value in series [4] is “disappearance of cytotoxicity”.
`COc1c(O)cc2oc3cc(O)c(CC=C(C)C)c(O)c3c(=O)c2c1CC(O)C(C)(C)O` (stereo not drawn) [Compound 2b, 1,3,6-Trihydroxy-2-(3-methyl-2-butenyl)-7-methoxy-8-(2,3-dihydroxy-3-methylbutyl)xanthone]: the half-inhibitory concentration (IC50) in series [1] (Homo sapiens, MCF7, 48 h) is above 40 µM; in series [2] (Homo sapiens, A549, 48 h), above 40 µM; in series [5] (Homo sapiens, SMMC-7721, 48 h) it was above 40 µM; in series [3] (Homo sapiens, SW480, 48 h) it was above 40 µM; in series [4], above 40 µM; with HL-60 (leukemia) cells (Homo sapiens, HL-60, 48 h), above 40 µM.
As for `COc1c(O)cc2oc3cc(O)c(CC(O)C(C)(C)O)c(O)c3c(=O)c2c1CCC(C)C` (stereo not drawn) [Compound 2d, 1,3,6-Trihydroxy-2-(2,3-dihydroxy-3-methylbutyl)-7-methoxy-8-isopentyl-9H-xanthen-9-one], the IC50 was above 40 µM in series [1] (Homo sapiens, MCF7, 48 h); 36 ± 0.99 µM in series [2] (Homo sapiens, A549, 48 h); above 40 µM in series [6] (Homo sapiens, BEAS-2B); 26.9 ± 3.75 µM in series [5] (Homo sapiens, SMMC-7721, 48 h); above 40 µM in series [3] (Homo sapiens, SW480, 48 h); 21.6 ± 2.41 µM in the series with HL-60 (leukemia) cells (Homo sapiens, HL-60, 48 h). In addition, the “cytotoxicity” value in series [4] was “slightly decreased activity or comparative activity”.
In the case of `COc1cc2oc3cc(OC)c(OC)c(CC=C(C)C)c3c(=O)c2c(OC)c1CC(OC)C(C)(C)OC` (stereo not drawn) [Compound 2i, 2-(2,3-Dimethoxy-3-methylbutyl)-1,3,6,7-tetramethoxy-8-(3-methylbut-2-en-1-yl)-9H-xanthen-9-one], the half-inhibitory concentration (IC50) in series [1] (Homo sapiens, MCF7, 48 h) is above 40 µM; in series [2] (Homo sapiens, A549, 48 h), above 40 µM; in series [5] (Homo sapiens, SMMC-7721, 48 h), above 40 µM; in series [3] (Homo sapiens, SW480, 48 h) it was above 40 µM; with HL-60 (leukemia) cells (Homo sapiens, HL-60, 48 h), above 40 µM. Besides, the “cytotoxicity” value in series [4] is on record as “disappearance of cytotoxicity”.
In the case of `COc1c(O)cc2oc3cc(O)c(CC(O)C(C)(C)O)c(O)c3c(=O)c2c1CC(O)C(C)(C)O` (stereo not drawn) [Compound 2c, 1,3,6-Trihydroxy-7-methoxy-2,8-bis(2,3-dihydroxy-3-methylbutyl)-9H-xanthen-9-one], the IC50 was above 40 µM in series [1] (Homo sapiens, MCF7, 48 h); above 40 µM in series [2] (Homo sapiens, A549, 48 h); above 40 µM in series [5] (Homo sapiens, SMMC-7721, 48 h); above 40 µM in series [3] (Homo sapiens, SW480, 48 h); above 40 µM in series [4]; above 40 µM in the series on HL-60 (leukemia) cells (Homo sapiens, HL-60, 48 h). The “cytotoxicity” value in series [4] is “completely disappeared”.
Consider `COc1c(O)cc2oc3cc(O)c(CC(O)C(C)(C)O)c(O)c3c(=O)c2c1CC=C(C)C` (stereo not drawn) [Compound 2a, 1,3,6-Trihydroxy-2-(2,3-dihydroxy-3-methylbutyl)-7-methoxy-8-(3-methyl-2-butenyl)xanthone], for which the IC50 in series [1] (Homo sapiens, MCF7, 48 h) was 23.7 ± 0.64 µM; in series [2] (Homo sapiens, A549, 48 h), 19.8 ± 1.42 µM; in series [6] (Homo sapiens, BEAS-2B), 18.3 ± 0.51 µM; in series [5] (Homo sapiens, SMMC-7721, 48 h) it was 23.4 ± 1.29 µM; in series [3] (Homo sapiens, SW480, 48 h), above 40 µM; in the series with HL-60 (leukemia) cells (Homo sapiens, HL-60, 48 h) it was 18.2 ± 0.48 µM. For the same molecule, the “cytotoxicity” value in series [4] was “slightly decreased activity or comparative activity”.
For `COc1c(O)cc2oc3cc(O)c(CC=C(C)C)c(O)c3c(=O)c2c1CC1OC1(C)C` (stereo not drawn) [Compound 2l, 1-((3,3-Dimethyloxiran-2-yl)methyl)-3,6,8-trihydroxy-2-methoxy-7-(3-methylbut-2-en-1-yl)-9H-xanthen-9-one], the IC50 in series [1] (Homo sapiens, MCF7, 48 h) was above 40 µM; in series [2] (Homo sapiens, A549, 48 h) it was above 40 µM; in series [5] (Homo sapiens, SMMC-7721, 48 h), above 40 µM; in series [3] (Homo sapiens, SW480, 48 h) it was above 40 µM; in series [4], above 40 µM; with HL-60 (leukemia) cells (Homo sapiens, HL-60, 48 h) it was above 40 µM.
As for `COc1c(O)cc2oc3cc(O)c(CCC(C)(C)O)c(O)c3c(=O)c2c1CC=C(C)C` [Compound 2n, 1,3,6-Trihydroxy-2-(3-hydroxy-3-methylbutyl)-7-methoxy-8-(3-methylbut-2-en-1-yl)-9H-xanthen-9-one], the IC50 in series [1] (Homo sapiens, MCF7, 48 h) was determined as 24.6 ± 0.47 µM; in series [2] (Homo sapiens, A549, 48 h), 17 ± 0.77 µM; in series [6] (Homo sapiens, BEAS-2B), 29.3 ± 1.02 µM; in series [5] (Homo sapiens, SMMC-7721, 48 h), 26.3 ± 1.04 µM; in series [3] (Homo sapiens, SW480, 48 h), 22.7 ± 2.35 µM; in the series on HL-60 (leukemia) cells (Homo sapiens, HL-60, 48 h), 14.4 ± 0.05 µM. In addition, the “cytotoxicity” value in series [4] was “slightly decreased activity or comparative activity”.
As to `N.N.[Cl][Pt][Cl]` [DDP, Cisplatin, reference compound], the IC50 is 28.4 ± 3.71 µM in series [1] (MCF-7 cells, 48 h exposure); 13.8 ± 0.74 µM in series [2] (A-549 cells, 48 h exposure); above 40 µM in series [6] (BEAS-2B normal pulmonary epithelial cells); 18 ± 0.49 µM in series [5] (SMMC-7721 cells, 48 h exposure); 14.8 ± 2.15 µM in series [3] (SW480 cells, 48 h exposure); 3.19 ± 0.18 µM in the series on HL-60 (leukemia) cells (HL-60 cells, 48 h exposure).
